Assay outcomes: PubChem, Sanford-Burnham Center for Chemical Genomics
DNMT1 inh – DNMT1 (human) enzyme inhibition | inhibition (reported as % activation of signal), % at 10 µM | hit rate 0.83% among 360,000 | P26358 | DNMT1 molecular beacon, Hinp1I cleavage, fluorescence; in the data active = inhibition above about 50%
NadD block – NadD (S. aureus) enzyme inhibition | inhibition, % at 20 µM | hit rate 0.78% among 360,000 | purified NadD enzyme, colorimetric absorbance read-out | AID 602399; in the data active = inhibition above about 26%
SUMO1 PPI mod – alters human SUMO1 binding to SIM partners. SUMO1 binding to a labelled peptide, TR-FRET, 1 h. P63165. inhibition, % at 20 µM. hit rate 0.33% among 360,000. AID 602429; in the data active = inhibition above about 37%
Target sequence (P63165 whole entry, looked up): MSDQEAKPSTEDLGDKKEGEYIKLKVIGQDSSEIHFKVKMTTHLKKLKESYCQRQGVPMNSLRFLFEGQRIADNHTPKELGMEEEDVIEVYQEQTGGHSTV
Scp1 inh – blocks human Scp-1 phosphatase activity; Q9GZU7; Recombinant Scp1, phosphopeptide, malachite green phosphate absorbance; inhibition, % at 20 µM; hit rate 0.88% among 340,000; AID 493091;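 active = inhibition above about 50% at 20 µM, limit read from the data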;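 note: plate controls were DMSO wells with enzyme for no effect and wells lacking enzyme for full effect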
Target sequence (Q9GZU7 76-261 limits assumed): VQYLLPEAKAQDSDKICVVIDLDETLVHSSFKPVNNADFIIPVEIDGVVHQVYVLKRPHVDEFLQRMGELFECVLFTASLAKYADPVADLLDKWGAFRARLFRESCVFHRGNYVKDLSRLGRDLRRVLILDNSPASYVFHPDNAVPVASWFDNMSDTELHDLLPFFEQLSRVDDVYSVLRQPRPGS
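Times: enzyme reaction 45 min at room temperature, colour 5 min, stabilisation 30 min. Material: SCP-1 catalytic fragment, aa 76-261. Medium: Acidic Tris acetate buffer with magnesium and detergent. Signal: colorimetric free-phosphate detection, absorbance 630 nm. Read-out basis: % inhibition of SCP-1 phosphate liberation. Reagent: Phosphorylated 17-residue peptide substrate.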
LMPTP block – LMPTP (human) inhibition | inhibition, % at 20 µM | recombinant LMPTP-A, OMFP fluorogenic substrate, fluorescence intensity | hit rate 0.22% among 360,000 | P24666;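 active = compounds that cut the enzyme signal by at least half of the control window in the single-dose screen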;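 note: plate controls were DMSO wells with enzyme plus substrate for no effect and substrate without enzyme for full effect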
Target sequence (P24666 whole entry, looked up): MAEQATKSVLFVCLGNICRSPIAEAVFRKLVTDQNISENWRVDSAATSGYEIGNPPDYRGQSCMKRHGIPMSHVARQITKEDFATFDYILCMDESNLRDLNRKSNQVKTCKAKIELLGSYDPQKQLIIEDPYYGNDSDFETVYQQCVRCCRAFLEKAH
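Buffer or medium: Bis-Tris pH 6.0, DTT, detergent; Assay system: LMPTP-A enzyme; Quantity: 0.625 nM enzyme; Detection: endpoint fluorescence intensity; Times: 50 min dark incubation at room temperature; Controls: substrate-only low control, DMSO enzyme-plus-substrate high control; Doses: single 20 µM dose; Read-out: percent inhibition versus substrate-only and uninhibited controls; Reagent: 400 µM OMFP.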
STEP block – inhibitors of human striatal-enriched phosphatase STEP. hit rate 0.25% among 360,000. recombinant STEP, OMFP fluorogenic substrate, fluorescence. inhibition, % at 20 µM. AID 588621. P54829;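 active = inhibition at 20 µM, scaled per plate between control wells, above about 37%, limit read from the data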;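 note: 0% = DMSO with enzyme and substrate and 100% = substrate only without enzyme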
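Material: STEP (striatal-enriched tyrosine phosphatase) enzyme, cell-free; Compound dosing: 20 µM single dose in 1% DMSO; Technique: fluorescence read at 480 nm ex / 540 nm em; Times: reaction 20 min, ambient temperature; Medium: 50 mM Bis-Tris pH 6.0 with 2.5 mM DTT and 0.005% Tween 20; Also added: OMFP at 25 µM.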
NadD inh conf – confirmation of Staphylococcus aureus NadD inhibitors | shares compounds with NadD block | purified S. aureus NadD, colorimetric enzyme assay | inhibition, % at 20 µM | hit rate 13% among 2,000 | AID 624309; in the data active = inhibition mostly above about 42%, no sharp cut-off; inactive = mostly below about 42%
Numbers without * were called inactive; . = no result given. Sampled rows, rich in hits. Any-hit rate of the full collection: about 2.4%.

SMILES	DNMT1 inh	NadD block	SUMO1 PPI mod	Scp1 inh	LMPTP block	STEP block	NadD inh conf
CC(=O)NC1C(OCc2ccccc2)OC2COC(c3ccccc3)OC2C1OCC(=O)O (stereo unspecified)	4.6	5.3	-0.4	-1.1	-0.5	0.8	.
C#CCN(C[C@@H]1[C@@H](OC(=O)Nc2cccs2)[C@@H](OC(=O)Nc2cccs2)Cn2c(=O)n(CCCCCC)c(=O)n21)S(=O)(=O)c1ccc(C)cc1	4.3	29.6*	6.1	.	1.9	3.2	15.6
COc1cc(OC)cc(-c2c(-c3cccs3)c3cc(-c4ccn[nH]4)ccc3n2C)c1	-26.3	37.7*	17.1	6.4	0.0	-1.0	19.5
C/C(=N\NC(=O)CNC(=O)c1ccc2c(c1)OCCO2)c1ccco1	0.6	1.7	-7.2	4.0	-1.9	-0.6	.
CC(C)C[C@@H](CNCC(=O)[C@H](Cc1c[nH]c2ccccc12)NC(=O)c1[nH]cnc1C(=O)N[C@@H](C)CN)NC(=O)c1nc[nH]c1C(=O)N[C@@H](Cc1ccccc1)C(=O)O	-18.4	33.9*	8.2	-8.0	-4.9	-1.8	43.3
O=C(/C=C/C(=O)N1CCc2ccccc2C1)N1CCc2ccccc2C1	-10.9	-1.3	6.1	-4.5	-2.3	-1.6	.
Cc1cccc(CCNC(=O)c2cccc3c2C(=O)N(C2CCCCC2)C3)c1	5.9	0.1	-0.2	9.8	7.5	3.3	.
O=C(CNc1ccc2c(c1)OCO2)N/N=C\c1cn(Cc2ccccc2)c2ccccc12	-26.2	36.7*	3.6	-14.0	2.5	3.1	18.6
COc1ccc(OC[C@@H](O)CNC(=O)c2cccc3c2C(=O)c2ccc(-c4ccc(F)cc4OCc4ccccc4)cc2S3(=O)=O)cc1	-2.1	34.8*	-2.2	-7.1	2.3	0.1	25.4
O=[N+]([O-])c1ccc(Nc2cccc3c2[nH]c2c(-c4ccccc4)nccc23)c([N+](=O)[O-])c1	2.1	44.3*	9.3	24.5	3.7	4.1	16.1
CC(=O)N1CCOc2ccc(S(=O)(=O)NCc3ccc(C)cc3)cc21	0.8	-3.9	2.0	-8.6	1.0	-3.6	.
CC(C)C[C@@H](CNC(=O)OC(C)(C)C)NC(=O)c1nc[nH]c1C(=O)N[C@@H](CC(C)C)C(=O)CNC[C@H](CC(C)C)NC(=O)c1nc[nH]c1C(=O)N[C@@H](Cc1c[nH]c2ccccc12)C(=O)OC(C)(C)C	-18.9	30.2*	4.1	-2.3	-2.3	-3.3	5.3
N#CC1=C(c2ccccc2)/C(=C/c2ccccc2)OC1=O	19.1	0.0	6.2	-7.0	-0.2	4.4	.
CC1Cc2ccccc2N1C(=O)CSc1nc2cc3c(cc2cc1C#N)OCO3 (stereo unspecified)	2.0	35.1*	-9.5	-10.4	1.6	4.2	3.2
COc1ccc(S(=O)(=O)N2CCC(C(=O)Nc3nnc(CCN4CCCCC4)s3)CC2)cc1	0.4	-1.9	-0.5	-5.6	0.2	-3.5	.
Cc1cc(S(=O)(=O)NCCN2CCOCC2)ccc1Cl	-0.4	-0.8	1.2	-1.6	-1.3	25.6	.
COc1ccc(/C=C/C(=O)NCC(=O)N/N=C/c2cc(Br)ccc2OCc2ccccc2)cc1	31.1	27.8*	2.4	0.3	2.7	-5.9	-0.9
CCOC(=O)N1CCN(Cc2nc3cc(NC(=O)CC)ccc3n2C)CC1	3.1	-2.5	-1.2	-2.8	-2.5	-1.1	.
Nc1[nH]c(C(=O)c2ccccc2)c(-c2ccc(Cl)cc2Cl)c1C(=O)c1ccc(Cl)c(Cl)c1	.	35.5*	7.1	.	2.9	.	4.8
Cc1ccnc(NS(=O)(=O)c2ccc(NC(=O)c3cc(-c4ccc(Br)cc4)nc4ccccc34)cc2)n1	-0.3	73.5*	-1.2	-7.1	1.6	-2.8	46.2*
CCOC(=O)N1CCN(C(=O)CSc2nc3c(cnn3-c3ccccc3)c(=O)[nH]2)CC1	3.5	-6.0	10.2	-8.4	-5.8	-2.2	.
Cc1cccc(NC(=O)c2nc[nH]c2C(=O)Nc2ccccc2[N+](=O)[O-])c1	22.7	31.2*	-1.8	-8.0	0.5	0.3	3.4
O=[N+]([O-])c1ccc(N=Nc2ccc(O)cc2O)cc1	3.1	-3.6	-16.7	-4.3	-0.9	-1.8	.
CC(C)C[C@@H](CN1CCC[C@H]1CN1C(=O)C(=O)NC[C@@H]1Cc1ccc(O)cc1)N1C[C@H](Cc2ccc(O)cc2)N(CC2CCCCC2)C(=O)C1=O	.	32.5*	4.1	.	0.9	.	30.1
CCOc1ccc(NC2=CC(=O)CCC2)cc1	1.5	1.2	0.8	-5.7	-1.8	-3.0	.
SMILES	DNMT1 inh	NadD block	SUMO1 PPI mod	Scp1 inh	LMPTP block	STEP block	NadD inh conf
Oc1ccc(C[C@H]2CNC(=S)N2CC2CCCN2C[C@H](Cc2ccc(O)cc2)N2C[C@H](Cc3ccc(O)cc3)N(CC3CCCCCC3)C2=S)cc1 (stereo partly specified)	-31.4	55.4*	8.9	30.0	6.8	-2.0	40.8
Cc1cc(C(=O)OCC(=O)NC2CCCC2)c2ccccc2n1	-1.1	-1.0	-10.6	5.1	-0.6	1.7	.
O=C(Nc1ccc(S(=O)(=O)Nc2nccs2)cc1)c1cccc(N2C(=O)c3ccccc3C2=O)c1	2.6	39.3*	3.0	-23.5	12.3	-1.5	58.4*
CC(=O)Oc1cccc(N2C(=O)c3cccc4c([N+](=O)[O-])ccc(c34)C2=O)c1	22.8	-2.2	-23.9	-8.6	0.1	0.7	.
CCOc1ccccc1-c1cc(C(=O)N/N=C/c2ccc3c(c2)OCO3)c2ccccc2n1	-10.1	35.2*	2.5	-5.9	2.6	-2.1	11.8
CC(=O)Oc1oc(-c2ccccc2)nc1/C=N/c1ccccn1	-2.8	-3.2	-11.0	-7.2	-1.8	1.9	.
CCN(CC)S(=O)(=O)c1cccc(C(=O)NCC2CCCO2)c1 (stereo unspecified)	0.7	-0.9	-2.8	-5.2	-0.9	0.6	.
CCN(CC)CCN1C(=O)c2cccc3cc(N)cc(c23)C1=O	29.9	4.4	-28.9	-6.0	9.9	2.8	.
CSc1ccccc1NC(=O)CN(C)Cc1cccc(Cl)c1	1.2	1.7	14.9	2.2	0.8	2.8	.
CN1COc2ccc3ccccc3c2C1	2.0	-3.5	1.5	-3.7	-2.1	-3.1	.
